GRK2 inh – blocks RNA aptamer binding to human GRK2 | bead flow cytometry, FAM-aptamer displacement from GRK2 | 330,000 compounds, 0.59% hits | P25098 | inhibition of aptamer binding, % at 10 µM | AID 488847;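 active = inhibition of aptamer binding above 40%, roughly 3 SD of noise, on plates passing a quality check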;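 also: median bead fluorescence of bound FAM aptamer so fluorescent compounds give negative values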
ABCG2 inh – blocks JC-1 efflux by human ABCG2 transporter | IgMXP3 cells, flow cytometry | inhibition, % at 6.6 µM | 190,000 compounds, 0.1% hits | AID 1325;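 active = inhibition above 80%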;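 also: 0% = DMSO and 100% = nicardipine control wells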
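Incubation: cells with compound and JC-1, 10 min at 25 °C, rotating, no wash / Test system: IgMXP3 (ABCG2) plus far-red-tagged CCRF-Adr (ABCB1) cells / Compound dosing: one concentration, 6.6 µM final / Also added: JC-1 fluorescent substrate / Evaluation: efflux inhibition in percent versus controls / Detection: flow cytometry, 530 nm JC-1 signal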
DDE Tn6 FP inh – inhibitors of Tn6 peptide binding to human fibrin DD(E) | inhibition, % at 8.3 µM | 370,000 compounds, 0.21% hits | Fibrin DD(E) TRITC-Tn6 fluorescence polarization displacement | AID 720509;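 active = inhibition above a per-campaign cutoff: mean of compounds within control limits plus 3 SD, cut at about 15% in these data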;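 also: 0% = median of all compound wells on the plate and 100% = blocking peptide control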
Ins promoter up – MIN6 insulin promoter up-regulation; z-score at 5 µM; MIN6 insulin promoter-GFP reporter, high-content imaging; stronger effect = higher value; 190,000 compounds, 0.3% hits;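 active = z-score above 3 at 5 µM with at least 500 cells counted in the well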
Tn7 DDE FP – inhibitors of Tn7 peptide binding to human fibrin DD(E) | inhibition, % at 8.3 µM | 370,000 compounds, 0.13% hits | P02675 | FP displacement of FITC-Tn7 peptide from fibrin DD(E); 0% = median of compound wells per plate | AID 720508;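 active = inhibition above the mean of compounds falling within the control limits plus 3 SD of them, cut at about 14% in these data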;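 also: 0% = plate median of compound wells and 100% = 10 µM Aha-Tn7 peptide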
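assay system = human clot-derived fibrin DD(E) complex | quantity = Fibrin-DD(E) at 2 µM final | timing = 10 min preincubation, 3 h with tracer, room temperature | signal = fluorescence polarization | measure = percent inhibition | benchmarks = high control wells with 10 µM unlabelled Aha-Tn7 peptide (full inhibition) | replicates = singlicate testing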
ABCB1 block – blocks JC-1 efflux by human ABCB1 transporter. P08183. CCRF-Adr cells, flow cytometry. inhibition, % at 6.6 µM. 190,000 compounds, 0.067% hits. AID 1326; in the data active = inhibition above about 40%;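 also: 0% = vehicle and 100% = reference inhibitor; higher value means more JC-1 retained so stronger ABCB1 efflux block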
GRK2 CP1 – confirmation of human GRK2 inhibitors displacing RNA aptamer; AID 504451; bead-bound GRK2, FAM-aptamer displacement, flow cytometry; shares compounds with GRK2 inh; 2,000 compounds, 4% hits; aptamer displacement, % at 10 µM;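 active = aptamer displacement above 40%, near three times the noise of non-fluorescent compounds, on plates passing quality checks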;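 also: negative values mostly reflect intrinsic compound fluorescence rather than true enhancement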
Aptamer quench SP – counter-screen for GRK2 aptamer inhibitors: fluorescent aptamer quenchers. 2,000 tested, under 10 active. Carboxyfluorescein RNA aptamer on beads, flow cytometry quenching; stronger effect = lower value. shares compounds with GRK2 inh. fluorescence response (% of DMSO), % at 10 µM. AID 504580;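 active = compounds that quench the bead-bound fluorescent RNA probe, cutting fluorescence to under half of the solvent control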;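 also: counterscreen run without GRK2 so only probe quenching by compound is measured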
GRK2 CP2 – confirmation of human GRK2 inhibitors binding RNA aptamer site | bead-bound GRK2, FAM-aptamer displacement, flow cytometry | inhibition of aptamer binding, % at 10 µM | 360 tested, under 10 active | shares compounds with GRK2 inh;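 active = inhibition of aptamer binding above 40%, about triple the noise seen with nonglowing compounds, on plates passing quality control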;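 also: negative values mostly come from compounds that fluoresce themselves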
FAM quench SP – aptamer fluorescence quenching in GRK2 counter-screen; carboxyfluorescein RNA aptamer beads, flow cytometry quenching; stronger effect = lower value; shares compounds with GRK2 inh; 360 tested, under 10 active; fluorescence response vs DMSO, % at 10 µM;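 active = response vs DMSO under 50%, meaning signal dropped by over half, treated as fluorescence quencher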;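 also: labelled aptamer on streptavidin beads without GRK2 as a quench counter-screen; 100% = bead fluorescence of DMSO wells and lower means quenching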
Active calls of the source: *; . = no result shown. Rows were chosen to be rich in hits. Some 0.99% of all compounds tested hit in one or more screens of this group.

SMILES	GRK2 inh	ABCG2 inh	DDE Tn6 FP inh	Ins promoter up	Tn7 DDE FP	ABCB1 block	GRK2 CP1	Aptamer quench SP	others
COCCn1nnnc1C(c1ccccn1)N1CCN(c2cc(Cl)ccc2C)CC1 (centres undefined)	97*	2	-6	-1.3	-1	1	-1	102
CC(C)CCNC(=O)[C@H]1COC(O)([C@H](Cc2ccccc2)NC(=O)[C@@H](NC(=O)OCc2ccccc2)C(C)C)CN1C (some centres undefined)	.	.	4	.	0	.	.	.
CC(C)c1ccc(OCc2cccc(C(=O)N/N=C/c3cccnc3)c2)cc1	0	9	-15	0.77	-10	0	.	.
CC(C)(C)c1ccc(CNc2nc(-c3ccccn3)nnc2-c2ccccc2)cc1	.	.	-18	.	-5	.	.	.
Cc1nn(C)cc1NC(=O)C[C@H]1CC[C@H]2[C@@H](COc3ccc(NC(=O)Nc4ccccc4)cc3C(=O)N2C)O1	.	.	-2	.	3	.	.	.
O=C(c1ccc(Cl)c(S(=O)(=O)N2CCc3ccccc3C2)c1)N1CCN(c2ccccc2)CC1	0	26	1	-0.47	-6	10	0	102
CN(C)c1ccc(/C=C/c2nc3ccccc3c(=O)n2-c2ccc(C(=O)O)cc2)cc1	7	.	-2	.	-58	.	-4	102
CC(=O)Nc1ccc2c(c1)nc1n2CCSC1	1	6	2	.	-1	-2	.	.
COC(=O)Oc1ccc(/C=N/NC(=O)CN(c2ccccc2Br)S(C)(=O)=O)cc1OC	0	.	-6	.	-5	.	.	.
Cc1nn(-c2ccc(Cl)cc2)c(=O)c2ccccc12	96*	14	2	1.1	-9	1	2	97
COc1ccc(C(=O)O)cc1N1C(=O)Nc2ccccc2N1O	78*	1	1	-0.34	-2	0	0	100
O=C(O)/C=C/C(=O)Nc1ccc(Cc2ccc(NC(=O)/C=C/C(=O)O)cc2)cc1	40	.	6	-0.16	0	.	1	94
COc1ccccc1C(=O)NC1CCCCN(Cc2ccc(C)cc2)C1=O (centres undefined)	.	.	7	.	-2	.	.	.
COc1ccc(-c2cn(CCCOCc3ccccc3)nn2)cc1	1	.	-3	.	-6	.	.	.
CC(C)=CCOc1ccc2c(C)c(CCC(=O)N3C[C@H]4C[C@@H](C3)c3cccc(=O)n3C4)c(=O)oc2c1C	.	.	3	.	4	.	.	.
CC1Sc2ccc(S(=O)(=O)CCC(=O)Nc3cc(F)ccc3F)cc2NC1=O (centres undefined)	0	.	10	.	7	.	.	.	GRK2 CP2=-2;FAM quench SP=102
C=CCN1C(=O)[C@@H](CC(=O)N2CCN(C(=O)C3CC3)CC2)[C@]2(C(=O)OCC)CCCCC/C=C/12	.	.	5	.	1	.	.	.
O=C(NC1CCCCC1)c1c2c(nc3ccccc13)CCC2	2	1	-1	0.16	-5	0	.	.	GRK2 CP2=-1;FAM quench SP=100
O=S(=O)(c1ccc(SCc2ccccc2)nc1)N1CCCCC1	0	.	-5	.	-9	.	.	.
COc1ccc(NC(=S)/N=C(\N)Nc2nc(C)c3ccc(C)cc3n2)cc1	1	-8	-1	-1.8	-3	-1	.	.
COc1cccc(/C=N\N2CCN(c3ccc(C)cc3)CC2)c1O	.	.	9	.	0	.	.	.

Screening results (PubChem BioAssay)
